Results on 46 molecules are retold here after ChEMBL document CHEMBL1124416, “5-(1-piperazinyl)-1H-1,2,4-triazol-3-amines as antihypertensive agents” (1989).

Assay [1] relates to Rattus norvegicus. Briefly: Assessment of antihypertensive activity at 100 mg/kg administered perorally by measuring the heart rate in rats. Type of assay: functional. To be noted: route oral.
Assay [2] is filed under the species Rattus norvegicus. Type of assay: functional, Artery. The conditions noted are these: dose 100 mg/kg; route oral.
Assay [3] deals with Rattus norvegicus. Briefly: The antihypertensive activity was assessed by measuring the heart rate in rats when administered at 50 mg/kg. Type of assay: functional. Put shortly:
(§1)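 16-week-old male SH rats (Okamoto) were dosed by oral gavage in 3% starch in normal saline (2 mL/kg), plus an oral saline load of 25 mL/kg. They were redosed at 24 h without the saline load. MABP and HR were taken by direct femoral arterial puncture under local anesthesia 4 h after the second dose. HR was rounded to 10 bpm.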

Assay [4] concerns Rattus norvegicus. Briefly: The antihypertensive activity was assessed by measuring the mean arterial blood pressure in rats when administered at 50 mg/kg. It counts as functional. Put shortly:
as §1

Molecules are shown by their SMILES.

Regarding `Cc1ccc(C)c(CN2CCN(c3n[nH]c(N)n3)CC2)c1`, the HR in assay [1] stood at 400 beats min-1. For the same molecule, the MABP in assay [2] was 139 mmHg.

For the molecule `CN(C)c1ccc(CN2CCN(c3n[nH]c(N)n3)CC2)cc1`, the figures for the HR in assay [1] and in assay [3] were 380 beats min-1 and 440 beats min-1, respectively. Besides, the MABP in assay [2] was found to be 111 mmHg; in assay [4], 129 mmHg.

For the molecule `Cc1ccc(CN2CCN(c3n[nH]c(N)n3)CC2)cc1`, the values for the HR in assay [1] and in assay [3] were 340 beats min-1 and 350 beats min-1, respectively. The MABP in assay [2] stood at 112 mmHg; in assay [4], 70 mmHg.

Regarding `Nc1n[nH]c(N2CCN(Cc3c(Cl)cccc3Cl)CC2)n1`, the HR in assay [1] was 400 beats min-1. Also, in assay [2], the MABP is 140 mmHg.

`Nc1n[nH]c(N2CCN(c3ccccc3)CC2)n1` showed an HR in assay [1] of 340 beats min-1. In assay [2], this molecule returned an MABP of 128 mmHg.

Consider `Nc1n[nH]c(N2CCN(CCNCc3ccncc3)CC2)n1`, for which the HR in assay [1] came out at 440 beats min-1. In assay [2], this molecule showed an MABP of 144 mmHg.

For the molecule `CC(=O)N1CCN(c2n[nH]c(N)n2)CC1`, the HR in assay [1] stood at 440 beats min-1. Besides, in assay [2], the MABP worked out at 142 mmHg.

Molecule `CC(C)C(=O)N1CCN(c2n[nH]c(N)n2)CC1` showed an HR in assay [1] of 410 beats min-1. Further, the MABP in assay [2] amounted to 141 mmHg.

On to `Nc1n[nH]c(N2CCN(c3ccccn3)CC2)n1`, for which the HR in assay [1] amounted to 430 beats min-1. Besides, in assay [2], the MABP was found to be 133 mmHg.

Regarding `Nc1n[nH]c(N2CCN(Cc3cccc(C(F)(F)F)c3)CC2)n1`, the HR in assay [1] is listed as 390 beats min-1. The MABP in assay [2] was 129 mmHg.

`CC(C)(C)c1ccc(CN2CCN(c3n[nH]c(N)n3)CC2)cc1`: in assay [1], the HR is reported as 350 beats min-1. In assay [2], this molecule returned an MABP of 130 mmHg.

Turning to `N#Cc1ccc(CN2CCN(c3nc(N)n[nH]3)CC2)cc1`, the HR in assay [1] is reported as 420 beats min-1. The MABP in assay [2] is given as 127 mmHg.

On to `COc1ccc(CN2CCN(c3n[nH]c(N)n3)CC2)c(OC)c1OC`, for which the HR in assay [1] came to 420 beats min-1. Besides, the MABP in assay [2] is recorded as 147 mmHg.

The molecule `Nc1n[nH]c(N2CCN(Cc3ccncc3)CC2)n1` had an HR in assay [1] of 380 beats min-1. The MABP in assay [2] was determined as 142 mmHg.

The molecule `Cl.Cl.Nc1n[nH]c(N2CCN(Cc3cccc4ccccc34)CC2)n1` yielded an HR in assay [1] of 350 beats min-1. The MABP in assay [2] was found to be 133 mmHg.

`Nc1n[nH]c(N2CCN(c3ccc(F)cc3)CC2)n1` had an HR in assay [1] of 420 beats min-1. This molecule gave an MABP in assay [2] of 151 mmHg.

The molecule `CC(c1ccccc1)N1CCN(c2n[nH]c(N)n2)CC1` (stereo unspecified) registered an HR in assay [1] of 370 beats min-1. The molecule also gave an MABP in assay [2] of 136 mmHg.

Turning to `Nc1n[nH]c(N2CCN(C(c3ccccc3)c3ccc(Cl)cc3)CC2)n1` (stereo unspecified), the HR in assay [1] amounted to 350 beats min-1. This molecule yielded an MABP in assay [2] of 115 mmHg.

On to `Nc1n[nH]c(N2CCN(C(=O)c3ccco3)CC2)n1`, for which the HR in assay [1] amounted to 410 beats min-1. Moreover, the MABP in assay [2] was 142 mmHg.

In assay [1], `Nc1n[nH]c(N2CCN(Cc3ccc(F)cc3Cl)CC2)n1` gave an HR of 410 beats min-1. Moreover, the MABP in assay [2] is reported as 145 mmHg.

In the case of `Nc1n[nH]c(N2CCN(CC3CC3)CC2)n1`, in assay [1], the HR is on record as 390 beats min-1. In assay [2], this molecule returned an MABP of 104 mmHg.

As to `Nc1n[nH]c(N2CCN(CCCc3ccccc3)CC2)n1`, the HR in assay [1] is 380 beats min-1; in assay [3], 520 beats min-1. Moreover, the figures for the MABP in assay [2] and in assay [4] were 93 mmHg and 95 mmHg, respectively.

Take `C=CCN1CCN(c2nc(N)n[nH]2)CC1`: the HR in assay [1] came out at 360 beats min-1. This molecule came in with an MABP in assay [2] of 96 mmHg.

`Nc1n[nH]c(N2CCN(Cc3ccc(F)cc3)CC2)n1` gave an HR in assay [1] of 360 beats min-1. In assay [2], this molecule came in with an MABP of 97 mmHg.

`CN(C)c1ccc(CN2CCN(c3n[nH]c(N)n3)CC2)c(Cl)c1` came in with an HR in assay [1] of 400 beats min-1. For the same molecule, the MABP in assay [2] was 120 mmHg.

As to `Nc1n[nH]c(N2CCN(C(=O)c3ccc(-c4ccccc4)cc3)CC2)n1`, in assay [1], the HR was 400 beats min-1. The molecule also had an MABP in assay [2] of 138 mmHg.

Regarding `Nc1ccc(CN2CCN(c3n[nH]c(N)n3)CC2)cc1`, the HR in assay [1] was 380 beats min-1. Further, the MABP in assay [2] was determined as 109 mmHg.

Consider `Nc1n[nH]c(N2CCN(CC3CCCCC3)CC2)n1`, for which, in assay [1], the HR was 420 beats min-1. Besides, in assay [2], the MABP is on record as 123 mmHg.

Consider `Nc1n[nH]c(N2CCN(Cc3ccccc3F)CC2)n1`, for which the HR in assay [1] came to 350 beats min-1; in assay [3], 330 beats min-1. Further, the MABP in assay [2] came to 97 mmHg; in assay [4], 79 mmHg.

Regarding `Nc1n[nH]c(N2CCN(CCCOc3ccccc3)CC2)n1`, in assay [1], the HR stood at 310 beats min-1. The molecule also registered an MABP in assay [2] of 89 mmHg.

`CC(C)(C)c1ccc(C(=O)N2CCN(c3n[nH]c(N)n3)CC2)cc1`: the HR in assay [1] came to 400 beats min-1. Besides, the MABP in assay [2] is given as 141 mmHg.

With `CN(C)c1ccc(CN2CCN(c3n[nH]c(N)n3)CC2)cc1Br`, in assay [1], the HR was found to be 320 beats min-1. This molecule also came in with an MABP in assay [2] of 116 mmHg.

`CN(C)CCCN1CCN(c2n[nH]c(N)n2)CC1` displayed an HR in assay [1] of 420 beats min-1. This molecule displayed an MABP in assay [2] of 140 mmHg.

The molecule `Cc1cc(C)c(CN2CCN(c3n[nH]c(N)n3)CC2)c(C)c1` returned an HR in assay [1] of 430 beats min-1. The molecule further showed an MABP in assay [2] of 137 mmHg.

In assay [1], `Br.Br.Nc1n[nH]c(N2CCNCC2)n1` yielded an HR of 410 beats min-1. Further, the MABP in assay [2] came out at 92 mmHg.

Turning to `Clc1cccc(Cl)c1NC1=NCCN1` [CLONIDINE], in assay [1], the HR came to 180 beats min-1. The molecule further displayed an MABP in assay [2] of 102 mmHg.

The molecule `COc1cc(CN2CCN(c3n[nH]c(N)n3)CC2)cc(OC)c1OC` came in with an HR in assay [1] of 440 beats min-1. Besides, the MABP in assay [2] amounted to 132 mmHg.

`COc1ccccc1N1CCN(c2n[nH]c(N)n2)CC1` registered an HR in assay [1] of 440 beats min-1. This molecule also displayed an MABP in assay [2] of 157 mmHg.

For `Nc1n[nH]c(N2CCN(Cc3ccc(Cl)c(Cl)c3)CC2)n1`, the HR in assay [1] worked out at 330 beats min-1. The molecule further came in with an MABP in assay [2] of 95 mmHg.

As to `Nc1n[nH]c(N2CCN(C/C=C/c3ccccc3)CC2)n1`, the HR in assay [1] worked out at 430 beats min-1. Besides, the MABP in assay [2] is 101 mmHg.

Molecule `CCCCc1ccc(CN2CCN(c3n[nH]c(N)n3)CC2)cc1` gave an HR in assay [1] of 360 beats min-1. Further, the MABP in assay [2] amounted to 136 mmHg.

Regarding `Nc1n[nH]c(N2CCN(CC3CCCC3)CC2)n1`, the HR in assay [3] is 440 beats min-1. The MABP in assay [2] came to 114 mmHg; in assay [4] it was 117 mmHg.

In assay [1], `Nc1n[nH]c(N2CCN(Cc3ccc4ccccc4n3)CC2)n1` yielded an HR of 440 beats min-1. The MABP in assay [2] turned out to be 121 mmHg.

`Cc1cccc(CN2CCN(c3n[nH]c(N)n3)CC2)c1` displayed an HR in assay [1] of 440 beats min-1. In addition, the MABP in assay [2] came out at 132 mmHg.

Consider `Nc1n[nH]c(N2CCN(Cc3ccccc3[N+](=O)[O-])CC2)n1`, for which, in assay [1], the HR worked out at 430 beats min-1. Also, the MABP in assay [2] is reported as 135 mmHg.

On to `Cc1ccccc1CN1CCN(c2n[nH]c(N)n2)CC1`, for which, in assay [1], the HR was 410 beats min-1. In assay [2], this molecule registered an MABP of 131 mmHg.
